The values that follow come from ChEMBL document CHEMBL1153315, “Porphyrins containing nitric oxide donors: Synthesis and cancer cell-oriented NO release” (Bioorg Med Chem Lett, 2009).

SMILES strings stand for the structures. The source made the active and inactive calls. The calls are words filed in the database; no cut-off is given here.

Broadly, the IC50 is the concentration that gives 50% inhibition. High values mean weaker potency, low ones greater potency.

In series [1] the test system is Bel-7402. The series can be described thus: Cytotoxicity against human Bel7402 after 72 hrs by MTT assay. It counts as functional, cell-based. Conditions: Bel-7402, 72 h. In outline:
(§1)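 Cells seeded at 1×10^3 per well in medium, preincubated 24 h at 37 °C in 5% CO2, then test drug added in medium to quadruplicate wells for 72 h. MTT ([…] in complete medium) added for 4 h; formazan dissolved in DMSO buffered with glycine-NaCl (pH 10.5); absorbance at 570 nm. IC50 taken as concentration giving 50% loss of viability; means of three experiments.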
(Tetrazolium dyes change colour on reduction, which living cells bring about.)

The test system of series [2] is MCF7. Nature of the series: Cytotoxicity against human MCF7 after 72 hrs by MTT assay. As to conditions: MCF7, 72 h. It counts as functional, cell-based. Put shortly:
as §1

Series [3] is described as follows: Induction of NO release in PBS at pH 7.4 by Griess assay. It counts as physicochemical. Conditions: buffer. In outline: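 Compound at 2 mM in 0.1 M phosphate buffer pH 7.4, no L-cysteine, incubated 1.5 h at 37 °C without air, then 10 min air at 25 °C. Nitrite measured by Griess reagent (sulfanilamide/N-naphthylethylenediamine), absorbance at 540 nm against a 0–100 µM sodium nitrite curve; expressed as % of 1 mol NO/mol theoretical release, n = 3.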
On the technique in general: Griess reagent forms a coloured azo dye with nitrite.

Series [4] in a line: Induction of NO release in phosphate buffer containing L-cysteine at pH 7.4 by Griess assay. The series is classed as physicochemical. Put shortly: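 Compound at 0.2 mM in 0.1 M phosphate buffer pH 7.4 mixed 1:1 with fresh 3.6 mM L-cysteine in the same buffer; incubated 1.5 h at 37 °C without air, then exposed to air 10 min at 25 °C. Griess reagent added, absorbance at 540 nm after 10 min; nitrite from sodium nitrite standard curve (0–100 µM); % of 1 mol NO/mol theoretical, n = 3.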

For series [5], the system named is Bel-7402. Nature of the series: Cytotoxicity against human Bel7402 cells at 1.4 umol/L after 72 hrs by MTT assay. It counts as functional, cell-based. Put shortly: (§2)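 BEL-7402 (liver cancer) and L-02 (liver normal) cells seeded at 1×10^3 per well, preincubated 24 h at 37 °C, 5% CO2, exposed to 1.4 μmol/L compound in quadruplicate wells for 72 h. Viability by MTT (4 h), formazan dissolved in glycine-NaCl-buffered DMSO, read at 570 nm. One-way ANOVA with LSD multiple comparisons, P < 0.05.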

A short description of series [6]: Cytotoxicity against human L02 cells at 1.4 umol/L after 72 hrs by MTT assay. It counts as cell-based. Conditions: l02, 72 h, 1.4 µM. Put shortly: as §2
For series [7], the system named is Bel-7402. The series can be described thus: Induction of NO release in human Bel7402 cells assessed as decrease in absorbance at 100 umol/L after 30 mins by spectrophotometry. It counts as functional, cell-based. In outline:
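BEL-7402 cells grown in 24-well plates at 37 °C, 5% CO2 to at least 70% confluency; medium replaced with medium containing 100 µmol/L compound. After 0 and 30 min at 37 °C, the drug-containing medium was removed and its absorbance measured by UV–vis spectrophotometry.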

For `O=c1[nH]cc(F)c(=O)[nH]1` [FLUOROURACIL], the values for the IC50 in series [1] and in series [2] were 4300 nM and 4.7 µM, respectively.
With `Cc1ccc(-c2c3nc(c(-c4ccc(C)cc4)c4ccc([nH]4)c(-c4ccc(OCCCO[N+](=O)[O-])cc4)c4nc(c(-c5ccc(C)cc5)c5ccc2[nH]5)C=C4)C=C3)cc1`, the Activity in series [3] came out at 1.1%; in series [4], 6.25%. The half-inhibitory concentration (IC50) in series [1] is 1400 nM; in series [2] it was 46 µM. For the same compound, the outcome in series [5] was Active.
For `O=[N+]([O-])OCCCOc1ccc(-c2c3nc(c(-c4ccccc4)c4ccc([nH]4)c(-c4ccccc4)c4nc(c(-c5ccccc5)c5ccc2[nH]5)C=C4)C=C3)cc1` the same measures were 0.47%, 3.95%, 3000 nM, 30 µM and “Active”.
With `O=Cc1ccc(OCCO[N+](=O)[O-])cc1`, the Activity entry in series [6] is reported as “Toxic”.
As to `O=[N+]([O-])OCCOc1ccc(-c2c3nc(c(-c4ccccc4)c4ccc([nH]4)c(-c4ccccc4)c4nc(c(-c5ccccc5)c5ccc2[nH]5)C=C4)C=C3)cc1`, the values for the Activity in series [3] and in series [4] were 0.43% and 5.67%, respectively. The results for the IC50 in series [1] and in series [2] were 800 nM and 8.7 µM, respectively. Also, the result in series [5] and in series [7] was Active.
As to `Cc1ccc(-c2c3nc(c(-c4ccc(C)cc4)c4ccc([nH]4)c(-c4ccc(OCCO[N+](=O)[O-])cc4)c4nc(c(-c5ccc(C)cc5)c5ccc2[nH]5)C=C4)C=C3)cc1`, the results for the Activity in series [3] and in series [4] were 0.55% and 3.12%, respectively. In addition, the IC50 was 1800 nM in series [1] and 55 µM in series [2]. Besides, in series [5], the result was Active.
Turning to `C1=Cc2nc1c(-c1ccccc1)c1nc(c(-c3ccccc3)c3ccc([nH]3)c(-c3ccccc3)c3ccc([nH]3)c2-c2ccccc2)C=C1` [TETRAPHENYLPORPHYRIN], the results for the IC50 in series [1] and in series [2] were 350000 nM and 245 µM, respectively.
On to `O=Cc1ccc(OCCCO[N+](=O)[O-])cc1`, for which the Activity entry in series [6] is “Toxic”.
